Reference: ChEMBL document CHEMBL1126298, “New triazine derivatives as potent modulators of multidrug resistance” (1992)

Columns and labels:
KB [1] = test: Percent of cell viability remaining after incubating the cells with the modulator alone; assay type: functional, Homo sapiens; parameters: concentration or dose not given beside the values
Method in brief: (§1)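 Cells were grown with modulator alone for 4 days under the same conditions as the chemosensitivity assay, and read by MTT. Viability = (absorbance with modulator/absorbance of control cells) × 100. "tox" marks viability below 25%.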

DC3F/AD [2] = test: In vitro activity in DC-3F/AD cell line(Ratio of IC50(actinomycin D alone) / IC50(actinomycin D + modulator) at a concentration of 5 uM
KB [3] = test: Increase in adriamycin uptake in modulator-treated cells relative to untreated KB-A1 cells at a concentration of 5 uM; assay type: functional, Homo sapiens
Method in brief: (§2)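 DC-3F/AD or KB-A1 cells (5 × 10⁶/mL) were incubated at 37 °C for 5 h with 50 μM adriamycin plus modulator (2.5–10 μM range). ADR fluorescence of 10 000 cells was read by flow cytometry at 4 °C with 488 nm argon-laser excitation. The value is the increase in mean fluorescence of treated cells over untreated cells.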

DC3F/AD [4] = test: Percent of cell viability remaining after incubating with a 10 uM concentration; assay type: functional, Cricetulus griseus; method in brief: as §1
KB [5] = test: Compound was evaluated for the in vitro activity in KB-A1 cell line. Activity expressed as fold reversion (Ratio of IC50(adriamycin alone) / IC50(adriamycin + modulator) at a concentration of 5 uM; assay type: functional, Homo sapiens
Method in brief: (§3)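 Human epidermoid KB-A1 cells (Pgp-overexpressing) were grown in RPMI 1640 with 10% FCS and 10 mM HEPES (pH 7.4). They were exposed for 4 days to adriamycin (nine graded concentrations, in triplicate) with or without 5 μM modulator. IC50 was read by the MTT assay. Fold reversion = IC50(ADR alone)/IC50(ADR + modulator).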

DC3F/AD [6] = test: Increase in adriamycin uptake in modulator-treated cells relative to untreated cells at a concentration of 10 uM; assay type: functional, Cricetulus griseus; method in brief: as §2
DC3F/AD [7] = test: Percent of cell viability remaining after incubating the cells with the modulator alone a concentration of 5 uM; assay type: functional, Cricetulus griseus; method in brief: as §1
DC3F/AD [8] = test: Increase in adriamycin uptake in modulator-treated cells relative to untreated cells at a concentration of 5 uM; assay type: functional, Cricetulus griseus; method in brief: as §2
DC3F/AD [9] = test: In vitro activity in DC-3F/AD cell line Ratio of IC50(actinomycin D alone) / IC50(actinomycin D + modulator) at a concentration of 10 uM
P388 [10] = test: Antitumor activity of vincristine against P388 leukemia cell line in mice at a dose of 50 mg/kg; assay type: functional, Mus musculus
P388 [11] = test: Antitumor activity of vincristine against P388 leukemia cell line in mice at a dose of 100 mg/kg; assay type: functional, Mus musculus
KB [12] = test: In vitro activity in KB-A1 cell line activity expressed as fold reversion (Ratio of IC50(adriamycin alone) / IC50(adriamycin + modulator) at a concentration of 5 uM; assay type: functional, Homo sapiens; method in brief: as §3
P388/VCR [13] = test: Antitumor activity of vincristine against P388/VCR leukemia in mice at a dose of 100 mg/kg; assay type: functional, Mus musculus
P388/VCR [14] = test: Antitumor activity of vincristine against P388/VCR leukemia in mice at a dose of 50 mg/kg; assay type: functional, Mus musculus
DC3F/AD [15] = test: Compound was evaluated for in vitro activity in DC-3F/AD cell line (Ratio of IC50(actinomycin D alone) / IC50(actinomycin D + modulator) at a concentration of 5 uM
P388 [16] = test: Antitumor activity of vincristine against P388 leukemia cell line in mice at a dose of 100 mg/kg.; assay type: functional, Mus musculus

SMILES	Viability (KB [1]) [%]	Fold reversion (DC3F/AD [2])	Increase (KB [3])	Viability (DC3F/AD [4]) [%]	Fold reversion (KB [5])	Increase (DC3F/AD [6])	Viability (DC3F/AD [7]) [%]	Increase (DC3F/AD [8])	Fold reversion (DC3F/AD [9])	T/C (P388 [10]) [%]	T/C (P388 [11]) [%]	Fold reversion (KB [12])	T/C (P388/VCR [13]) [%]	T/C (P388/VCR [14]) [%]	Fold reversion (DC3F/AD [15])	T/C (P388 [16]) [%]
C=CCNc1nc(NCC=C)nc(N2CCC(NCC3c4ccccc4COc4ccccc43)CC2)n1 (centres undefined)	106	1932	53.7	78	274	25.3	82	25.5	5344	196	191	–	–	–	–	–
C=CCNc1nc(NCC=C)nc(N2CCC(NCC(c3ccc(F)cc3)c3ccc(F)cc3)CC2)n1	75	–	56.5	62	–	35.6	78	26.1	2564	168	–	168	185	176	918	157
